# Laboratory results from ChEMBL document CHEMBL1145480, “Horizontal gene transfer of ftsI, encoding penicillin-binding protein 3, in Haemophilus influenzae” (2007).
# Assays:
# Type in all cases: functional
# [1] = test system: Aggregatibacter aphrophilus; experiment: Antibacterial activity against Haemophilus aphrophilus ATCC 33389 by broth microdilution method
# [2] = test system: Aggregatibacter aphrophilus; experiment: Antibacterial activity against Haemophilus paraphrophilus ATCC 29241 by broth microdilution method
# [3] = test system: Aggregatibacter segnis; experiment: Antibacterial activity against Haemophilus segnis ATCC 33393 by broth microdilution method
# [4] = test system: Haemophilus parahaemolyticus; experiment: Antibacterial activity against Haemophilus parahaemolyticus ATCC 10014 by broth microdilution method
# [5] = test system: Haemophilus paraphrohaemolyticus; experiment: Antibacterial activity against Haemophilus paraphrohaemolyticus ATCC 29237 by broth microdilution method
# [6] = test system: Haemophilus influenzae; experiment: Antibacterial activity against Haemophilus influenzae Rd by broth microdilution method
# In short: (§1)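 MICs were determined by broth dilution following CLSI guidelines (approved standard M7-A7). The agents were rifampin, cefdinir and fosfomycin. Strains were routinely grown on chocolate II agar or in brain heart infusion broth with 2% defibrinated, lysed horse blood plus 15 μg/ml β-NAD+.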
# [7] = test system: Haemophilus influenzae; experiment: Antibacterial activity against rifampin and cefdinir-resistant Haemophilus influenzae RdRIF/MSC06647 mutant by broth microdilution method; in short: as §1
# [8] = test system: Haemophilus influenzae; experiment: Antibacterial activity against rifampin and cefdinir-resistant Haemophilus influenzae RdRIF/MSC06651 mutant by broth microdilution method; in short: as §1
# [9] = test system: Haemophilus influenzae; experiment: Antibacterial activity against rifampin and cefdinir-resistant Haemophilus influenzae RdRIF/MSC06663 mutant by broth microdilution method; in short: as §1
# [10] = test system: Haemophilus influenzae; experiment: Antibacterial activity against Haemophilus influenzae MSC02070 by broth microdilution method; in short: as §1
# [11] = test system: Haemophilus influenzae; experiment: Antibacterial activity against Haemophilus influenzae MSC01869 by broth microdilution method; in short: as §1
# [12] = test system: Haemophilus influenzae; experiment: Antibacterial activity against Haemophilus influenzae MSC01400 by broth microdilution method; in short: as §1
# [13] = test system: Haemophilus influenzae; experiment: Antibacterial activity against Haemophilus influenzae MSC01855 by broth microdilution method; in short: as §1
# [14] = test system: Haemophilus influenzae; experiment: Antibacterial activity against Haemophilus influenzae MSC07237 by broth microdilution method; in short: as §1
# [15] = test system: Haemophilus influenzae; experiment: Antibacterial activity against Haemophilus influenzae MSC02104 by broth microdilution method
# [16] = test system: Haemophilus influenzae; experiment: Antibacterial activity against Haemophilus influenzae MSC02149 by broth microdilution method; in short: as §1
# [17] = test system: Haemophilus influenzae; experiment: Antibacterial activity against Haemophilus influenzae MSC02022 by broth microdilution method; in short: as §1
# [18] = test system: Haemophilus influenzae; experiment: Antibacterial activity against Haemophilus influenzae MSC01363 by broth microdilution method; in short: as §1
# [19] = test system: Haemophilus influenzae; experiment: Antibacterial activity against Haemophilus influenzae MSC01432 by broth microdilution method; in short: as §1
# [20] = test system: Haemophilus influenzae; experiment: Antibacterial activity against Haemophilus influenzae MSC06647 by broth microdilution method; in short: as §1
# [21] = test system: Haemophilus influenzae; experiment: Antibacterial activity against Haemophilus influenzae MSC06651 by broth microdilution method; in short: as §1
# [22] = test system: Haemophilus influenzae; experiment: Antibacterial activity against Haemophilus influenzae MSC06663 by broth microdilution method; in short: as §1
# [23] = test system: Haemophilus influenzae; experiment: Antibacterial activity against rifampin-resistant Haemophilus influenzae RdRIF by broth microdilution method; in short: as §1
# [24] = test system: Haemophilus influenzae; experiment: Antibacterial activity against Haemophilus influenzae MSC07169 by broth microdilution method; in short: as §1
# [25] = test system: Haemophilus influenzae; experiment: Antibacterial activity against Haemophilus influenzae MSC07771 by broth microdilution method; in short: as §1
# [26] = test system: Haemophilus haemolyticus; experiment: Antibacterial activity against Haemophilus haemolyticus MSC07286 by broth microdilution method
# [27] = test system: Haemophilus haemolyticus; experiment: Antibacterial activity against Haemophilus haemolyticus ATCC 33390 by broth microdilution method
# [28] = test system: Haemophilus parainfluenzae; experiment: Antibacterial activity against Haemophilus parainfluenzae ATCC 33392 by broth microdilution method
structure (smiles),measurement,setting,value
C=CC1=C(C(=O)O)N2C(=O)[C@@H](NC(=O)/C(=N\O)c3csc(N)n3)[C@H]2SC1 [CEFDINIR],MIC,[1],0.12 µg/mL
same,MIC,[2],0.06 µg/mL
same,MIC,[3],0.06 µg/mL
same,MIC,[4],0.016 µg/mL
same,MIC,[5],0.016 µg/mL
same,MIC,[6],0.25 µg/mL
same,MIC,[7],2 µg/mL
same,MIC,[8],8 µg/mL
same,MIC,[9],8 µg/mL
same,MIC,[10],8 µg/mL
same,MIC,[11],8 µg/mL
same,MIC,[12],8 µg/mL
same,MIC,[13],8 µg/mL
same,MIC,[14],16 µg/mL
same,MIC,[15],16 µg/mL
same,MIC,[16],16 µg/mL
same,MIC,[17],2 µg/mL
same,MIC,[18],1 µg/mL
same,MIC,[19],2 µg/mL
same,MIC,[20],1 µg/mL
same,MIC,[21],8 µg/mL
same,MIC,[22],2 µg/mL
same,MIC,[23],0.25 µg/mL
same,MIC,[24],1 µg/mL
same,MIC,[25],1 µg/mL
same,MIC,[26],2 µg/mL
same,MIC,[27],0.12 µg/mL
same,MIC,[28],0.12 µg/mL
C[C@@H]1O[C@@H]1P(=O)(O)O [FOSFOMYCIN],MIC,[6],2 µg/mL
same,MIC,[7],2 µg/mL
same,MIC,[8],1 µg/mL
same,MIC,[9],2 µg/mL
same,MIC,[20],0.12 µg/mL
same,MIC,[21],256 µg/mL
same,MIC,[22],0.06 µg/mL
same,MIC,[23],2 µg/mL
CO[C@H]1/C=C/O[C@@]2(C)Oc3c(C)c(O)c4c(O)c(c(/C=N/N5CCN(C)CC5)c(O)c4c3C2=O)NC(=O)/C(C)=C\C=C\[C@H](C)[C@H](O)[C@@H](C)[C@@H](O)[C@@H](C)[C@H](OC(C)=O)[C@@H]1C [RIFAMPIN],MIC,[6],0.5 µg/mL
same,MIC,[7],> 128 µg/mL
same,MIC,[8],> 128 µg/mL
same,MIC,[9],> 128 µg/mL
same,MIC,[20],0.25 µg/mL
same,MIC,[21],0.5 µg/mL
same,MIC,[22],0.5 µg/mL
same,MIC,[23],> 128 µg/mL
CC1(C)S[C@@H]2[C@H](NC(=O)[C@H](N)c3ccccc3)C(=O)N2[C@H]1C(=O)O [AMPICILLIN],MIC,[1],0.5 µg/mL
same,MIC,[2],0.25 µg/mL
same,MIC,[3],0.5 µg/mL
same,MIC,[4],0.25 µg/mL
same,MIC,[5],0.25 µg/mL
same,MIC,[10],8 µg/mL
same,MIC,[11],> 64 µg/mL
same,MIC,[12],8 µg/mL
same,MIC,[13],4 µg/mL
same,MIC,[14],4 µg/mL
same,MIC,[15],> 64 µg/mL
same,MIC,[16],8 µg/mL
same,MIC,[17],1 µg/mL
same,MIC,[18],2 µg/mL
same,MIC,[19],1 µg/mL
same,MIC,[20],2 µg/mL
same,MIC,[21],2 µg/mL
same,MIC,[22],1 µg/mL
same,MIC,[23],0.25 µg/mL
same,MIC,[24],1 µg/mL
same,MIC,[25],2 µg/mL
same,MIC,[26],2 µg/mL
same,MIC,[27],0.5 µg/mL
same,MIC,[28],0.5 µg/mL
